Series [1] concerns the target Phosphatidylinositol 4,5-bisphosphate 3-kinase catalytic subunit alpha isoform (Homo sapiens, UniProt P42336). In words: Inhibition of PI3Kalpha (unknown origin).
Series [2] relates to CWR22R. In words: Antiproliferative activity against PSMA-positive human 22Rv1 cells incubated for 72 hrs by Cell Titer Glo assay. The series is classed as functional, cell-based. Particulars: 22Rv1, 72 h. The method, boiled down: (§1)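 Cells grown in RPMI 1640 with 10% FBS, seeded at 3 × 10^3 per well and left overnight, then exposed to a range of compound concentrations for 72 h. Viability read by CellTiter-Glo luminescence after 2 min shaking and 10 min at room temperature. IC50 calculated from the curves; mean of n = 3.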

The test system of another series is LNCaP. The experiment in a line: Antiproliferative activity against PSMA-positive human LNCaP cells incubated for 72 hrs by Cell Titer Glo assay. It is filed as functional, cell-based. The method, boiled down: as §1
The test system of the next series is PC-3. The experiment in a line: Antiproliferative activity against PSMA-negative human PC-3 cells incubated for 72 hrs by Cell Titer Glo assay. It is filed as functional, cell-based. As to conditions: PC-3, 72 h. The method, boiled down:
as §1

A short description of series [3]: Selectivity ratio of IC50 for PSMA-negative human PC-3 cells to IC50 for PSMA-positive human LNCaP cells. It is filed as functional. The method, boiled down: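 Ratio of PC3 IC50 to LNCaP IC50, both from 72 h CellTiter-Glo viability assays.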
Series [4] deals with 22Rv1. In words: Inhibition of PI3K in human 22Rv1 cells assessed as reduction in phosphorylation of AKT at S473 incubated for 3 hrs by Western blot analysis. It is filed as cell-based. As to conditions: dose <= 10.0 µM. The method, boiled down: (§2)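 22Rv1 cells treated at the stated concentrations for 3 h and lysed in RIPA buffer with protease and phosphatase inhibitors. 25 μg protein separated by SDS-PAGE and blotted to PVDF. Probed overnight at 4 °C for phospho- and total mTOR, AKT (Ser473) and S6RP, with β-actin as loading control. Detected by ECL chemiluminescence.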

Series [5] relates to 22Rv1. In words: Inhibition of PI3K in human 22Rv1 cells assessed as reduction in phosphorylation of mTOR incubated for 3 hrs by Western blot analysis. The series is classed as cell-based. As to conditions: dose <= 10.0 µM. The method, boiled down: as §2
For series [6], the system named is 22Rv1. The experiment in a line: Inhibition of PI3K in human 22Rv1 cells assessed as reduction in phosphorylation of S6RP incubated for 3 hrs by Western blot analysis. As to conditions: dose <= 10.0 µM. It is filed as cell-based. The method, boiled down: as §2
Series [7] relates to CWR22R. In words: Induction of cell cycle arrest in human 22Rv1 cells assessed as accumulation at G0/G1 phase incubated for 24 hrs by flow cytometry. Particulars: dose <= 10.0 µM. The series is classed as functional, cell-based. The method, boiled down: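 1 × 10^5 22Rv1 cells treated at several concentrations for 24 h, then fixed in ice-cold 70% ethanol. Stained with PI/RNase and analysed by flow cytometry with 488 nm excitation to give the percentage of cells in each cycle phase.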

Series [8] can be described thus: Toxicity in Balb/c athymic nude mouse xenografted with human 22Rv1 cells assessed as drug tolerance at 10 to 20 mg/kg, ip qd measured for 22 days. It is filed as organism-based. Particulars: in vivo, 528 h, dose 10-20 mg/kg, time 22 day. The method, boiled down: (§3)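 Male Balb/c athymic nude mice, 8–10 weeks old. Tumour cells taken from 22Rv1 donor tumours (grown to 1000 mm3) and implanted at 2 × 10^6 per mouse, subcutaneously in the right flank. Randomized at about 100 mm3. Compound given ip once daily in saline with 1% PEG400; vehicle group received the same. Tumour volume (1/2 × L × W2) and body weight measured twice weekly.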

Series [9] relates to CWR22R. In words: Antitumor activity against human 22Rv1 cells xenografted in Balb/c athymic nude mouse administered intraperitoneally once daily measured for 22 days. Particulars: dose 10-20 mg/kg, route ip, time 22.0 day. The method, boiled down: as §3
The subject of series [10] is CWR22R. The experiment in a line: Antitumor activity against human 22Rv1 cells xenografted in Balb/c athymic nude mouse at 20 mg/kg, ip qd measured for 22 days relative to control. The series is classed as functional. Particulars: 22Rv1, 528 h, time 22 day, read-out: TGI. The method, boiled down:
as §3

Series [11] is described as follows: Toxicity in Balb/c athymic nude mouse xenografted with human 22Rv1 cells assessed as body weight change at 10 to 20 mg/kg, ip qd measured for 22 days. The series is classed as organism-based. As to conditions: in vivo, 528 h, dose 10-20 mg/kg, time 22 day. The method, boiled down:
as §3

Series [12] is described as follows: Selectivity ratio of IC50 for PSMA-negative human PC3 cells to IC50 for PSMA-positive human 22Rv1 cells.

The values that follow come from ChEMBL document CHEMBL6083207, “Design, synthesis and biological evaluation of a novel PSMA-PI3K small molecule drug conjugate” (RSC Med Chem, 2024).

The structures appear in SMILES notation.

Chain of Phosphatidylinositol 4,5-bisphosphate 3-kinase catalytic subunit alpha isoform (P42336 whole entry, canonical isoform): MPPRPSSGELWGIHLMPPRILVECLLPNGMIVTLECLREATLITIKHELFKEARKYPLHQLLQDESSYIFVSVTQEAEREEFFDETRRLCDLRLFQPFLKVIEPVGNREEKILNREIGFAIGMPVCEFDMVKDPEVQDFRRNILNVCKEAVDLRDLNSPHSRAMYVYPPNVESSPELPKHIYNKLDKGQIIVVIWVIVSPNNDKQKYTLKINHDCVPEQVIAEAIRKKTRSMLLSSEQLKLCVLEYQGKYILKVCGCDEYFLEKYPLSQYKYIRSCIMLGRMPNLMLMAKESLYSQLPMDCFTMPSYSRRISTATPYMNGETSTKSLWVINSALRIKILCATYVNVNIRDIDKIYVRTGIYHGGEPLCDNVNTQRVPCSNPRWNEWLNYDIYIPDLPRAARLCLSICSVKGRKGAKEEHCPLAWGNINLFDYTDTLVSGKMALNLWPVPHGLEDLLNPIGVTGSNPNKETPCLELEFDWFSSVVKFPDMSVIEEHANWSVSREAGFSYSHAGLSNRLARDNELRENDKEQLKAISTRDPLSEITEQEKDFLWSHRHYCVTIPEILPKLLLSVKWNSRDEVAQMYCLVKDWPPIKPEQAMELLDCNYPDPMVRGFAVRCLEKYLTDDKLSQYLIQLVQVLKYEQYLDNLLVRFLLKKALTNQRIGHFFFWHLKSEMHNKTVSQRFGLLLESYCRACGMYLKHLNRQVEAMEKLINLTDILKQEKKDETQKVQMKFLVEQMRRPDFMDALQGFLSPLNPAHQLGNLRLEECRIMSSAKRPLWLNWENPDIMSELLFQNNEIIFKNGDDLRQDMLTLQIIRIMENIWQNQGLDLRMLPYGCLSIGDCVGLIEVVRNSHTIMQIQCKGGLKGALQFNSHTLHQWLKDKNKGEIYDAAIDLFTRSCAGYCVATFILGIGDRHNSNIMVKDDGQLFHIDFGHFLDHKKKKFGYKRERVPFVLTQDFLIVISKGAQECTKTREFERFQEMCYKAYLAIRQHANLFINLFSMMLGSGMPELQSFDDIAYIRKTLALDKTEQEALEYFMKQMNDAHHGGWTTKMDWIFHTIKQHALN

`COc1ncc(-c2cc(OCCCC(=O)NC[C@H]3CC[C@@H](C(=O)N[C@@H](Cc4ccc5ccccc5c4)C(=O)NCCCC[C@H](NC(=O)N[C@@H](CCC(=O)O)C(=O)O)C(=O)O)CC3)c3ncnc(C)c3c2)cc1NS(=O)(=O)c1ccc(F)cc1F`: the 50% inhibitory concentration (IC50) in series [1] came to 0.0004 µM; with CWR22R [2], 9.68 µM; with LNCaP, 1.08 µM; in the series on PC-3, 57.8 µM. Moreover, the “Ratio IC50” value was 54 in series [3] and 6 in [12]. Moreover, the inhibition entry in the series with 22Rv1 [4], with 22Rv1 [5] and with 22Rv1 [6] was “Dose-dependent-effect” in each case. The Activity result in the series on CWR22R [7] is “Dose-dependent-effect”; in series [8] it was “Non-toxic”; in the series with CWR22R [9], “Dose-dependent-effect”; in series [11], “Non-toxic”. Also, in the series on CWR22R [10], the inhibition in vivo at 20 mg/kg is 53%.

Take `NCCCC[C@H](NC(=O)N[C@@H](CCC(=O)O)C(=O)O)C(=O)O`: the half-inhibitory concentration (IC50) with LNCaP is > 100 µM.
